Reference: ChEMBL document CHEMBL1811848 (Bioorg Med Chem Lett, 2011)

Assays:
[1] = test system: Rattus norvegicus; assay: Toxicity in female Wistar rat assessed as urea level at 30 mg/kg, po measured after 28 days (reference value: 33.05 +/- 2.02 mg/dl); format: organism-based; parameters: dose 30 mg/kg, route oral; conditions: in vivo, 672 h
[2] = test system: Rattus norvegicus; assay: Toxicity in female Wistar rat assessed as liver to body weight ratio at 3 mg/kg, po measured after 28 days (reference value: 3.091 +/- 0.087); format: organism-based; parameters: dose 3 mg/kg, route oral; conditions: in vivo, 672 h
[3] = target: T1, Peroxisome proliferator-activated receptor gamma (Homo sapiens, UniProt P37231); assay: Transactivation of human PPARgamma expressed in human HepG2 cells co-transfected with PPRE3-TK-Luc by luciferase reporter gene assay; format: cell-based
T1 sequence (P37231 whole entry): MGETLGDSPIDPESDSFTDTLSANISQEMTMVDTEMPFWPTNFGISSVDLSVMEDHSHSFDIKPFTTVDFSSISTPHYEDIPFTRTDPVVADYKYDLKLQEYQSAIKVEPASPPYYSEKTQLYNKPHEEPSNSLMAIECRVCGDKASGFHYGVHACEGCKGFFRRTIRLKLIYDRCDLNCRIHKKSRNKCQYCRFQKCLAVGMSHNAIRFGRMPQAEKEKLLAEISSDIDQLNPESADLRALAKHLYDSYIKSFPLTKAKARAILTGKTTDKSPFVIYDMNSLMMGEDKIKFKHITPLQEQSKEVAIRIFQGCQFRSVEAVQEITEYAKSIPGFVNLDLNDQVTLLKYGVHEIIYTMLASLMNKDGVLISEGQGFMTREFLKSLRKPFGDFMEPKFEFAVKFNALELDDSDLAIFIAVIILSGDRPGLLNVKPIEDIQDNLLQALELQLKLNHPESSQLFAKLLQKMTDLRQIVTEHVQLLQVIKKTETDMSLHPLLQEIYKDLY
Summary of the method: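 HepG2 cells transfected with pSG5 vector carrying hPPARα, hPPARγ or hPPARδ cDNA, co-transfected with PPRE3-TK-luc. Firefly luciferase activity measured with a commercial kit. β-galactosidase activity read on an ELISA reader. Controls: WY14643 (α), rosiglitazone (γ), GW501516 (δ).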

[4] = test system: Rattus norvegicus; assay: Toxicity in male Wistar rat assessed as […] level at 3 mg/kg, po measured after 28 days (reference value: 243.88 +/- 20.34 U/L); format: organism-based; parameters: dose 3 mg/kg, route oral; conditions: in vivo, 672 h
[5] = test system: Mus musculus; assay: Hypolipidemic activity in Swiss albino mouse assessed as reduction in triglyceride level at 0.1 mg/kg, po; format: functional; parameters: scale not given: the % may be the effect or the level left
[6] = target: T2, Peroxisome proliferator-activated receptor alpha (Homo sapiens, UniProt Q07869); assay: Transactivation of human PPARalpha expressed in human HepG2 cells co-transfected with PPRE3-TK-Luc by luciferase reporter gene assay; format: cell-based
T2 sequence (Q07869 whole entry): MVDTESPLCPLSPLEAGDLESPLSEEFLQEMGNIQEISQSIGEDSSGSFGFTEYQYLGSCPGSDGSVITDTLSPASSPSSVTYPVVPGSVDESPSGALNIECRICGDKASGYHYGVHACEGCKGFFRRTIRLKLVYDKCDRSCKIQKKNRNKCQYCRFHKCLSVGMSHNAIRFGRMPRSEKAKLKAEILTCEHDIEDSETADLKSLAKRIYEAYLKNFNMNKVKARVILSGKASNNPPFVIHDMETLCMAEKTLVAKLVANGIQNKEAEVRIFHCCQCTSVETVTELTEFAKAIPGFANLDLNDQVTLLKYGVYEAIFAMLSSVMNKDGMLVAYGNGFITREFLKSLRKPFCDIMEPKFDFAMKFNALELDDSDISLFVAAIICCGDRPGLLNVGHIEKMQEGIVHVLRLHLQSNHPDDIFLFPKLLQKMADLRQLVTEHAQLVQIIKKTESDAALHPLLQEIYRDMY

[7] = test system: Rattus norvegicus; assay: Toxicity in male Wistar rat assessed as heart to body weight ratio at 3 mg/kg, po measured after 28 days (reference value: 0.383 +/- 0.012); format: organism-based; parameters: dose 3 mg/kg, route oral; conditions: in vivo, 672 h
[8] = test system: Mus musculus; assay: Antihyperglycemic activity in db/db mouse assessed as reduction in plasma glucose level at 3 mg/kg, po; format: functional; parameters: scale not given: the % may be the effect or the level left
[9] = test system: Rattus norvegicus; assay: Toxicity in male Wistar rat assessed as urea level at 30 mg/kg, po measured after 28 days (reference value: 30.52 +/- 0.79 mg/dl); format: organism-based; parameters: dose 30 mg/kg, route oral; conditions: in vivo, 672 h
[10] = AUC (0 to infinity) in fasting Wistar rat at 30 mg/kg, po; format: ADME, organism-based; parameters: time infinity, dose 30 mg/kg, route oral; conditions: plasma
Summary of the method: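 Single oral dose of 30 mg/kg to fasted male Wistar rats. Pharmacokinetic parameters reported as mean ± SD, n = 3.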

[11] = test system: Rattus norvegicus; assay: Toxicity in female Wistar rat assessed as brain to body weight ratio at 30 mg/kg, po measured after 28 days (reference value: 0.970 +/- 0.023); format: organism-based; parameters: dose 30 mg/kg, route oral; conditions: in vivo, 672 h
[12] = test system: Rattus norvegicus; assay: Toxicity in female Wistar rat assessed as creatinine level at 30 mg/kg, po measured after 28 days (reference value: 0.42 +/- 0.04 mg/dl); format: organism-based; parameters: dose 30 mg/kg, route oral; conditions: in vivo, 672 h
[13] = organism: Mus musculus; assay: Antihyperglycemic activity in db/db mouse assessed as reduction in plasma glucose level; format: functional
[14] = test system: Rattus norvegicus; assay: Toxicity in male Wistar rat assessed as adrenal to body weight ratio at 3 mg/kg, po measured after 28 days (reference value: 0.018 +/- 0.001); format: organism-based; parameters: dose 3 mg/kg, route oral; conditions: in vivo, 672 h
[15] = test system: Mus musculus; assay: Hypolipidemic activity in Swiss albino mouse assessed as reduction in triglyceride level at 3 mg/kg, po; format: functional; parameters: scale not given: the % may be the effect or the level left
[16] = test system: Rattus norvegicus; assay: Toxicity in female Wistar rat assessed as adrenal to body weight ratio at 30 mg/kg, po measured after 28 days (reference value: 0.028 +/- 0.001); format: organism-based; parameters: dose 30 mg/kg, route oral; conditions: in vivo, 672 h
[17] = test system: Mus musculus; assay: Antihyperglycemic activity in db/db mouse assessed as reduction in plasma glucose level at 0.01 mg/kg, po; format: functional; parameters: scale not given: the % may be the effect or the level left
[18] = test system: Mus musculus; assay: Antihyperglycemic activity in db/db mouse assessed as reduction in plasma glucose level at 0.1 mg/kg, po; format: functional; parameters: scale not given: the % may be the effect or the level left
[19] = test system: Rattus norvegicus; assay: Toxicity in male Wistar rat assessed as liver to body weight ratio at 30 mg/kg, po measured after 28 days (reference value: 3.257 +/- 0.067); format: organism-based; parameters: dose 30 mg/kg, route oral; conditions: in vivo, 672 h
[20] = test system: Rattus norvegicus; assay: Toxicity in male Wistar rat assessed as albumin level at 30 mg/kg, po measured after 28 days (reference value: 3.66 +/- 0.10 g.dl); format: organism-based; parameters: dose 30 mg/kg, route oral; conditions: in vivo, 672 h
[21] = test system: Rattus norvegicus; assay: Toxicity in male Wistar rat assessed as testes to body weight ratio at 30 mg/kg, po measured after 28 days (reference value: 1.075 +/- 0.106); format: organism-based, Testis; parameters: dose 30 mg/kg, route oral; conditions: in vivo, 672 h
[22] = test system: Rattus norvegicus; assay: Toxicity in male Wistar rat assessed as albumin level at 3 mg/kg, po measured after 28 days (reference value: 3.66 +/- 0.10 g.dl); format: organism-based; parameters: dose 3 mg/kg, route oral; conditions: in vivo, 672 h
[23] = test system: Rattus norvegicus; assay: Toxicity in male Wistar rat assessed as heart to body weight ratio at 30 mg/kg, po measured after 28 days (reference value: 0.383 +/- 0.012); format: organism-based; parameters: dose 30 mg/kg, route oral; conditions: in vivo, 672 h
[24] = test system: Rattus norvegicus; assay: Toxicity in male Wistar rat assessed as change in body weight at 3 mg/kg, po measured after 28 days relative to control; format: organism-based; parameters: dose 3 mg/kg, route oral; conditions: in vivo, 672 h
[25] = test system: Mus musculus; assay: Hypolipidemic activity in db/db mouse assessed as reduction in triglyceride level at 0.01 mg/kg, po; format: functional; parameters: scale not given: the % may be the effect or the level left
[26] = test system: Rattus norvegicus; assay: Toxicity in female Wistar rat assessed as urea level at 3 mg/kg, po measured after 28 days (reference value: 33.05 +/- 2.02 mg/dl); format: organism-based; parameters: dose 3 mg/kg, route oral; conditions: in vivo, 672 h

Compound: CCO[C@@H](Cc1ccc(OCCc2nc(-c3ccc(C)s3)oc2C)cc1)C(=O)O
- Activity [1]: 37.39 mg/dL
- Ratio [2]: 6.221
- EC50 [3]: 18 pM
- Activity [4]: 470.5 U/L
- Activity [5]: 71.8%
- EC50 [6]: 0.31 pM
- Ratio [7]: 0.412
- Activity [8]: 62.2%
- Activity [9]: 34.58 mg/dL
- AUC(0-inf) [10]: 456 µg·h/mL
- Ratio [11]: 0.939
- Activity [12]: 0.41 mg/dL
- ED50 [13]: 0.166 mg/kg
- Ratio [14]: 0.015
- Activity [15]: 83.1%
- Ratio [16]: 0.022
- Activity [17]: 52.7%
- Activity [18]: 51.7%
- Ratio [19]: 8.099
- Activity [20]: 4.12 g/dL
- Ratio [21]: 1.356
- Activity [22]: 3.91 g/dL
- Ratio [23]: 0.479
- Activity [24]: 33.99%
- Activity [25]: 6.6%
- Activity [26]: 29.19 mg/dL
